# Hits are enriched below; roughly 2.5% of the tested compounds scored in any of these assays.
# EWS-Fli block – blocks EWS/Fli oncoprotein-driven transcription; A673 NR0B1-luciferase reporter, viability-normalised; inhibition, % at 12.6 µM; 350,000 tested, 0.67% active;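 active = mean inhibition of at least 50% after viability correction, with every replicate also passing that limit; inconclusive = mean reaches 50% but only one of two replicates passes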;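 also: firefly luciferase signal divided by Alamar Blue viability fluorescence both relative to DMSO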
# Glyco luc inh – blocks N-linked glycosylation in D54 reporter cells; AID 588692; 360,000 tested, 0.23% active; D54 ERlucT glycosylation luciferase reporter, 24 h; percent of 100 nM tunicamycin response; reporter increase, % at 12.5 µM;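 active = mean luciferase reporter signal, scaled so untreated is 0 and the glycosylation-blocking control 100, at or above a set limit in every replicate; inconclusive = mean reaches the limit but not every replicate does; inactive = mean below the limit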;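 also: luciferase carries N-glycosylation sites so blocking glycosylation raises the light; 0% = median of neutral control wells and 100% = median of 100 nM tunicamycin wells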
# MLL AF4-AF9 inh – inhibitors of human MLL-AF4/AF9 interaction | AlphaScreen, biotin-AF4 peptide binding to FLAG-AF9 | inhibition, % at 10 µM | 350,000 tested, 0.47% active;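 active = every replicate reaching a set inhibition limit, whatever the replicate mean, cut at about 25% in these data; inconclusive = mean inhibition reaches that limit but some replicates miss it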;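 also: 0% = plate neutral control median and 100% = total signal loss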
# Target sequence (P42568 whole entry, looked up): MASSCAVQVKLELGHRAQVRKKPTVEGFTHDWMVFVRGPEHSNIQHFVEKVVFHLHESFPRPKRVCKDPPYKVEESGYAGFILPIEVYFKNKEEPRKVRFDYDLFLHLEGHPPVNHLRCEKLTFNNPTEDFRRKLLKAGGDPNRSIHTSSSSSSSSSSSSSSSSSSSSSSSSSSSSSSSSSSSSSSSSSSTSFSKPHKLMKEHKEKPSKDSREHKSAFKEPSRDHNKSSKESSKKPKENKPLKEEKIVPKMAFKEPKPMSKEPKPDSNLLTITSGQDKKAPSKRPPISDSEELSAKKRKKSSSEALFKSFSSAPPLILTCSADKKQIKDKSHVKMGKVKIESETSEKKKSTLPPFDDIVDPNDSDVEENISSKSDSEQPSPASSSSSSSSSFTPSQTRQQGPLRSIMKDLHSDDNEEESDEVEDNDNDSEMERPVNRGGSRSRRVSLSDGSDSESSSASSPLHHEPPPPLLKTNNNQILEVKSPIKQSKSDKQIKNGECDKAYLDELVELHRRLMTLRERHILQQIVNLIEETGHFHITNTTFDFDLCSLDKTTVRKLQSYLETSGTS
# FN deposition inh – fibronectin deposition inhibition; inhibition, % at 12.6 µM; 350,000 tested, 0.086% active; AH1F fibroblasts, Alexa488-fibronectin deposition fluorescence, overnight;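 active = mean inhibition across replicates of 30% or more, regardless of how many single replicates reach that level; inconclusive = mean under 30% yet at least half of replicates reach 30%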;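 also: positive control wells lacked labelled fibronectin entirely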
#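 Assay system: AH1F fibroblasts assembling fluorescent fibronectin matrix; Amount: 10000 AH1F cells per well; Buffer or medium: DMEM, 2% serum; Probe or stimulus: Alexa488-fibronectin, 24 nM final in well; Doses: single compound dose, delivered by pin transfer; Incubation: 1 h adhesion, overnight exposure; Measured by: fluorescence 485/525 nm; Read-out: fibronectin deposition inhibition.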
# Env fusion inh – inhibitors of HIV Env-mediated cell fusion. HeLa-JRFL Env/CEM21 cell fusion, luciferase. inhibition, % at 12.3 µM. 360,000 tested, 1.1% active. AID 651610;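 active = mean replicate inhibition score of at least 50 and every replicate individually at or above 50; inconclusive = only one of the two criteria met; inactive = mean below 50 and not all replicates reaching 50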;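 also: 0% = plate neutral controls and 100% = maraviroc near 300 nM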
# PAX8 inh HTS – PAX8 transcriptional activity inhibition | RMG-I TPO-luciferase reporter, SteadyGlo, 24 h | AID 652154 | inhibition, % at 12.6 µM | 360,000 tested, 1.2% active;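 active = mean replicate inhibition at least 60% with every replicate also reaching 60%; inconclusive = only one of the two criteria is met; inactive = mean below 60% and not all replicates reaching 60%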;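 also: luciferase light reporting Pax8 driven TPO promoter activity; plate controls were median of neutral control wells for no effect and mitoxantrone controls for full effect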
# Numbers without * were called inactive; i = inactive; ? = inconclusive; · = no result given; ! = a repeat was not active; [ ] = another dose, or the depositor's remark.
SMILES,EWS-Fli block,Glyco luc inh,MLL AF4-AF9 inh,FN deposition inh,Env fusion inh,PAX8 inh HTS
O=C(c1ccccn1)N1CC2(C1)[C@H](c1ccccc1)[C@@H](CO)N2Cc1ccccc1,-5,·,-2,2,·,-4
O=[N+]([O-])c1ccc(O)c(/C=N/Nc2ccccn2)c1,20,-13,5,5,-27,71*
Cc1cc2nc(-c3ccccc3)c(Cc3cccc(F)c3)n2c(C)c1Br,-22,-2,3,4,74*,22
Oc1ccc(N=Nc2ccccc2C(F)(F)F)c2cccnc12,3,-13,6,8,-10,92*
CN(c1cccc(NC(=O)CCSc2ccccc2)c1)S(C)(=O)=O,-27,1,1,·,·,·
CO[C@@H]1CN(C)C(=O)c2ccc(NS(=O)(=O)c3ccccc3)cc2OC[C@H](C)N(Cc2nccs2)C[C@@H]1C,12,·,4,4,-51[16.7 µM],·
COc1ccc2c(c1)[nH]c1c(N3CCN(Cc4ccc5c(c4)OCO5)CC3)ncnc12,·,13,·,5,97*,·
CCCN1[C@@H]2c3ccc(C4=CCCCC4)c(=O)n3C[C@H]1[C@H](CO)[C@H]2C(=O)Nc1ccccc1,3,·,3,·,·,·
C[C@@H]1CN([C@H](C)CO)S(=O)(=O)c2ccc(-c3ccccc3)cc2O[C@@H]1CN(C)Cc1ccncc1,9,·,4,7,1[16.7 µM],·
COc1ccc(/C=N/Nc2cc(C)nc3ccc(Br)cc23)cc1,48,-24,13,3,-14,95*
FC(F)(F)COc1nc(N2CCOCC2)nc(N(c2ccccc2)c2ccccc2)n1,·,-9,·,-3,76*,·
CCS(=O)(=O)N[C@H]1C=C[C@@H](CC(=O)NC2Cc3ccccc3C2)O[C@@H]1CO,-2,·,-1,-2,5[16.7 µM],0
CC(O)CNc1nc2ccccc2n1-c1ncnc2sc3c(c12)CCC3 (stereo not given),·,-2,·,-4,60*,·
C[C@@H]1CN([C@@H](C)CO)C(=O)c2cc(NS(=O)(=O)c3ccc(F)cc3)ccc2O[C@@H](C)CCCCO[C@H]1CN(C)Cc1ccccc1,-4,·,1,-5,-27[16.7 µM],23
O=C(Nc1ccccn1)c1ccc(-c2ccccc2)cc1,73*,-21,-6,-9,-146,-1
Cc1noc(C)c1NC(=O)N(C)C[C@@H]1Oc2ccc(NC(=O)Nc3cccc4ccccc34)cc2C(=O)N([C@H](C)CO)C[C@@H]1C,0,·,7,·,0[16.7 µM],9
CCCOc1ccc2c(c1)C(=NN=C(N)N)c1cc(OCCC)ccc1-2,50,-1,32*,10,-21,13
O=C(NC1CCCCCCC1)c1ccc(CNc2c(N3CCOCC3)c(=O)c2=O)cc1,-20,2,40*,-3,12,-52
Cc1ccc(-c2[nH]c3cc(C(=O)NCCCn4ccnc4)ccc3c(=O)c2O)cc1,-4,3,57*,-6,-8,10
O=C1C=CC(=O)c2c(O)c(N3CCN(CCOCCO)CC3)c(Br)c(O)c21,?,-21,19,2,61*,97*
CC(Sc1nnc(Cc2cccs2)n1C1CCCCC1)C(N)=O (stereo not given),·,-1,·,·,·,·
C[C@@H]1CN([C@H](C)CO)C(=O)c2cc(Br)cnc2O[C@H]1CN(C)C(=O)C1CC1,-3,·,·,-6,-1[16.7 µM],·
COc1cc(C2C3=C(Nc4ncnn42)c2ccccc2CC3)cc(OC)c1OC (stereo not given),·,23,·,·,55,95*
CN(Cc1nc2ccccc2c(=O)[nH]1)C(=O)c1ccc(S(=O)(=O)N(C)C)cc1,·,2,·,2,-60,·
Fc1ccc(CN2[C@@H]3CNC[C@H]2C3c2ccc(-c3ccncc3)cc2)cc1 (stereo not given in full),1,·,7,-5,·,-8
COc1ccc(-c2nc(NC(=O)Cn3c(=O)oc4ccccc43)sc2C)cc1,12,1,0,0,-4,24
C[C@@H]1CCCCO[C@@H](CN(C)C(=O)NC2CCCCC2)[C@@H](C)CN([C@@H](C)CO)C(=O)c2cc(NC(=O)Nc3ccc(F)cc3)ccc2O1,-15,·,0,4,-9[16.7 µM],7
CC(=O)Nc1ccc(Nc2ccc3c4c(cc(=O)n3C)-c3ccccc3C(=O)c24)cc1,14,21,4,-5,28,-8

# Screening results: PubChem BioAssay, Broad Institute
